The results in this text go back to ChEMBL document CHEMBL5236609, “Optimization of 1,2,4-Triazole-3-thiones toward Broad-Spectrum Metallo-β-lactamase Inhibitors Showing Potent Synergistic Activity on VIM- and NDM-1-Producing Clinical Isolates” (J Med Chem, 2022).

Experiment [1] in a line: Inhibition of bacterial Metallo-beta-lactamase VIM-1 (unknown origin). On the set-up: species or system Bacteria. An outline of the steps:
(§1)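 Reporter-substrate assay with purified MBL (1–70 nM final) in 50 mM HEPES pH 7.5 at 30 °C. […] Inhibitor 0.5–1000 μM final. Ki derived from the v0/vi vs [I] slope assuming competitive inhibition, or from a Dixon plot. Ki given when inhibition >70%, otherwise % inhibition at 100 μM. Triplicate.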

Experiment [2] in a line: Inhibition of bacterial Metallo-beta-lactamase VIM-2 (unknown origin). On the set-up: species or system Bacteria. An outline of the steps:
as §1

Experiment [3] is described as follows: Inhibition of bacterial Metallo-beta-lactamase VIM-4 (unknown origin). On the set-up: species or system Bacteria. An outline of the steps: as §1
Experiment [4] in a line: Inhibition of bacterial Metallo-beta-lactamase NDM-1 (unknown origin). On the set-up: species or system Bacteria. An outline of the steps:
as §1

Experiment [5] in a line: Inhibition of bacterial Metallo-beta-lactamase IMP-1 (unknown origin). On the set-up: species or system Bacteria. An outline of the steps: as §1
Experiment [6] deals with Bacteria. The experiment is described as follows: Inhibition of bacterial Metallo-beta-lactamase VIM-1 (unknown origin) at 100 uM relative to control. An outline of the steps: as §1
The nature of experiment [7]: Inhibition of bacterial VIM-1 (unknown origin) expressed in Escherichia coli EXPRESS BL21(DE3) assessed as inhibition constant by measuring rate of substrate hydrolysis by UV-visible spectrophotometry. On the set-up: species or system Bacteria. An outline of the steps: as §1
Experiment [8] is described as follows: Inhibition of bacterial VIM-2 (unknown origin) expressed in Escherichia coli EXPRESS BL21(DE3) assessed as inhibition constant by measuring rate of substrate hydrolysis by UV-visible spectrophotometry. On the set-up: species or system Bacteria. An outline of the steps:
as §1

A short description of experiment [9]: Inhibition of bacterial VIM-4 (unknown origin) expressed in Escherichia coli EXPRESS BL21(DE3) assessed as inhibition constant by measuring rate of substrate hydrolysis by UV-visible spectrophotometry. On the set-up: species or system Bacteria. An outline of the steps: as §1
Experiment [10] deals with Bacteria. Nature of the experiment: Inhibition of bacterial NDM-1 (unknown origin) expressed in Escherichia coli EXPRESS BL21(DE3) assessed as inhibition constant by measuring rate of substrate hydrolysis at 100 uM by UV-visible spectrophotometry relative to control. An outline of the steps:
as §1

For experiment [11], the system named is Bacteria. Nature of the experiment: Inhibition of bacterial IMP-1 (unknown origin) expressed in Escherichia coli EXPRESS BL21(DE3) assessed as inhibition constant by measuring rate of substrate hydrolysis at 100 uM by UV-visible spectrophotometry relative to control. An outline of the steps:
as §1

Experiment [12] concerns Bacteria. Nature of the experiment: Competitive inhibition of bacterial VIM-2 (unknown origin) assessed as Zn(II) content by at 48 uM by overnight equilibrium dialysis. An outline of the steps: (§2)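 VIM-2 or NDM-1 (3 μM final) in 50 mM HEPES pH 7.5 mixed with compound at 0–48 μM. Incubated 1 h on ice, then dialysed overnight at 4 °C against 50 mM HEPES pH 7.5. Zn(II) content measured by atomic absorption at 213.86 nm against a zinc standard curve. Each point averages three samples.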
Background: In equilibrium dialysis only unbound substance equilibrates across the membrane.

In experiment [13] the test system is Bacteria. The experiment is described as follows: Competitive inhibition of bacterial NDM-1 (unknown origin) assessed as Zn(II) content at 48 uM by overnight equilibrium dialysis. An outline of the steps:
as §2

The test system of experiment [14] is Bacteria. Nature of the experiment: Inhibition of bacterial VIM-2 (unknown origin) assessed as ternary complex formation using 10 uM enzyme concentration at 50 uM by native MS analysis. An outline of the steps:
(§3)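 Purified VIM-2 or NDM-1 was given 2 mM TCEP and 2 equiv ZnCl2, incubated 1 h, and dialysed overnight into 100 mM ammonium acetate pH 7.5. Enzyme at 10 μM was then incubated 5 min with 50 μM compound. Positive-mode nanoESI on an Orbitrap, scanning m/z 1000–4000. Species assigned from deconvoluted masses.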

Experiment [15] has as its system Bacteria. Nature of the experiment: Inhibition of bacterial NDM-1 (unknown origin) assessed as ternary complex formation using 10 uM enzyme concentration at 50 uM by native MS analysis. An outline of the steps:
as §3

The subject of experiment [16] is Klebsiella pneumoniae. The experiment is described as follows: Antimicrobial activity against blaVIM-1-producing multidrug-resistant Klebsiella pneumoniae K47-25 clinical isolate assessed as meropenem MIC at 32 ug/ml by broth microdilution method (reference value: […] ug/ml). The experiment is classed as functional. Conditions: dose 32 µg/ml. An outline of the steps:
(§4)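 Inoculum was 5×10^4 CFU/well. Each inhibitor was present at a fixed 32 μg/mL, and MICs were also taken without inhibitor.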
In general terms: Broth dilution looks for growth in wells or tubes with falling amounts of substance.

Experiment [17] concerns Klebsiella pneumoniae. Nature of the experiment: Antimicrobial activity against blaVIM-4-producing multidrug-resistant Klebsiella pneumoniae VA-416/02 clinical isolate assessed as meropenem MIC at 32 ug/ml by broth microdilution method (reference value: […] ug/ml). Type of experiment: functional. The following applies: dose 32 µg/ml. An outline of the steps:
as §4

Experiment [18] deals with Pseudomonas aeruginosa. Nature of the experiment: Antimicrobial activity against blaVIM-2-producing multidrug-resistant Pseudomonas aeruginosa VA-182/00 clinical isolate assessed as meropenem MIC at 32 ug/ml by broth microdilution method (reference value: 128 ug/ml). Type of experiment: functional. The following applies: dose 32 µg/ml. An outline of the steps: as §4

Experiment [19] deals with Escherichia coli. The experiment is described as follows: Antimicrobial activity against blaNDM-1-producing multidrug-resistant Escherichia coli SI-004 clinical isolate assessed as meropenem MIC at 32 ug/ml by broth microdilution method (reference value: 64 ug/ml).
The test system of experiment [20] is Pseudomonas aeruginosa. Nature of the experiment: Antimicrobial activity against blaVIM-2-producing multidrug-resistant Pseudomonas aeruginosa VA-182/00 clinical isolate. The experiment is classed as functional.
Experiment [21] concerns Escherichia coli. The experiment is described as follows: Antimicrobial activity against blaNDM-1-producing multidrug-resistant Escherichia coli SI-004 clinical isolate. The experiment is classed as functional. An outline of the steps: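 Broth microdilution per CLSI in cation-supplemented Mueller–Hinton broth with an inoculum of 5×10^4 CFU/well.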
Experiment [22] can be described thus: Inhibition of bacterial NDM-1 (unknown origin) expressed in Escherichia coli EXPRESS BL21(DE3) assessed as inhibition constant by measuring rate of substrate hydrolysis by UV-visible spectrophotometry. On the set-up: species or system Bacteria. An outline of the steps: as §1
Experiment [23] addresses Insulin-degrading enzyme (Homo sapiens) (UniProt P14735). Nature of the experiment: Inhibition of recombinant human IDE using ATTO 655-Cys-Lys-Leu-Val-Phe-Phe-Ala-Glu-Asp-Trp as substrate at 0.4 uM measured after 45 mins by fluorescence assay relative to control.
Experiment [24] has as its system Bacteria. Nature of the experiment: Inhibition of bacterial Metallo-beta-lactamase NDM-1 (unknown origin) at 100 uM relative to control. An outline of the steps: as §1

Molecules are shown by their SMILES. Values after ≈ are worked out from the molar mass of the structure shown. Active and inactive are the calls of the source. The rule behind the calls is not given here.

Chain of Insulin-degrading enzyme (Homo sapiens) (P14735 whole entry): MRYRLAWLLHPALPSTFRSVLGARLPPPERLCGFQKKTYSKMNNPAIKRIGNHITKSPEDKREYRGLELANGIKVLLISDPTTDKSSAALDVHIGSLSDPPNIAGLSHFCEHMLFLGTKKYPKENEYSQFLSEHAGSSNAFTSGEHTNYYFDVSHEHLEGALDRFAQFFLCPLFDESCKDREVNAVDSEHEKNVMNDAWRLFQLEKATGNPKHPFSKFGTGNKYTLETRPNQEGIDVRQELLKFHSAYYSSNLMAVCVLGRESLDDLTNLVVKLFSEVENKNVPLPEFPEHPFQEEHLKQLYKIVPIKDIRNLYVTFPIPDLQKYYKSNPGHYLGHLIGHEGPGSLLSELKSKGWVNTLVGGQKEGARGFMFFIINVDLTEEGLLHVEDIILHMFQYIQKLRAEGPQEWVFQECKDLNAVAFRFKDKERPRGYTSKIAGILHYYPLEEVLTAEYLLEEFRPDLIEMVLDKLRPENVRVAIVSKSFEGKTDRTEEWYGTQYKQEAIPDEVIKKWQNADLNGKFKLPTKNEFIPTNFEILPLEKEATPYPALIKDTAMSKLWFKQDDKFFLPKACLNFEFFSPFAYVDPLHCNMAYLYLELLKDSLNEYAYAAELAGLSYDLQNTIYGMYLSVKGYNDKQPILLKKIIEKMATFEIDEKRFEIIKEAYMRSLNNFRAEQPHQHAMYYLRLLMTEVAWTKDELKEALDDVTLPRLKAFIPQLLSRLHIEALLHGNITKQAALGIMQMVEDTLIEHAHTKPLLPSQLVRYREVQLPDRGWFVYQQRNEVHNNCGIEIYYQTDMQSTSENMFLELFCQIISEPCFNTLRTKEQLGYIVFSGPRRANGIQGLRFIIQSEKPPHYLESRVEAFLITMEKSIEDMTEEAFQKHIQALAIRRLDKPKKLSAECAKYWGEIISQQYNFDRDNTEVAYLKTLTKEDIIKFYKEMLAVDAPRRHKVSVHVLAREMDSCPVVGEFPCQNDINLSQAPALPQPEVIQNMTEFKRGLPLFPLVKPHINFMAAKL

A word on the Ki: it is the dissociation constant of the complex between target and ligand, obtained from inhibition or displacement. Broadly, the inhibition is the percentage by which the read-out fell short of the control. `O=C(O)CCCCn1c(-c2ccccc2)n[nH]c1=S`: the Ki in experiment [1] was 13900 nM; in experiment [2], 2810 nM; in experiment [3] it was 1130 nM; in experiment [4] it was “Not Active”; in [5] it was “Not Active”. The same molecule came in with an inhibition in experiment [6] of 57%.

What is called MIC is the lowest concentration that inhibits growth of the organism. Regarding `O=C(O)[C@H](CCCn1c(-c2ccccc2)n[nH]c1=S)N(Cc1cccnc1)Cc1cccnc1`, the Ki in experiment [7] stood at 2600 nM; in experiment [8], 420 nM; in [9], 520 nM. In addition, the inhibition in experiment [10] was 67%; in experiment [11], below 30%. In addition, the inhibition entry in [12], in [13], in experiment [14] and in experiment [15] was “Active” each time. Besides, the MIC in [16] is 4 µg/mL; in [17] it was 1 µg/mL; in [18], 128 µg/mL; in [19] it was 64 µg/mL.

As for `C[C@@H](O)[C@H]1C(=O)N2C(C(=O)O)=C(S[C@@H]3CN[C@H](C(=O)N(C)C)C3)[C@H](C)[C@H]12` [MEROPENEM], the MIC in experiment [20] is 128 µg/mL (≈ 334 µM); in [21], 64 µg/mL (≈ 167 µM).

Consider `O=C(O)[C@H](CCCn1c(-c2ccccc2)n[nH]c1=S)N(Cc1cncs1)Cc1cncs1`, for which the Ki in [7] turned out to be 300 nM; in experiment [8], 100 nM; in [9] it was 140 nM; in experiment [22] it was 28000 nM. In addition, in experiment [11], the inhibition is below 30%. In addition, the inhibition entry in [12], in experiment [13], in experiment [14] and in experiment [15] was “Active” in each case. For the same molecule, the MIC was 1 µg/mL in experiment [16], 1 µg/mL in experiment [17], 128 µg/mL in experiment [18] and 32 µg/mL in [19].

For `O=C(Nc1ccccc1)NC(CCCn1c(-c2ccccc2)n[nH]c1=S)C(=O)O` (centres undefined), the Ki is 6930 nM in [2], 4140 nM in experiment [3], “Not Active” in experiment [4] and “Not Active” in [5].

`O=C(C[C@H](Cc1ccc2ccccc2c1)n1cc(CNC(=O)c2ccc(F)cc2)nn1)NO`: the inhibition in experiment [23] was 65%.

Consider `CC(C)(C)OC(=O)N[C@@H](CCCn1c(-c2ccccc2)n[nH]c1=S)C(=O)O`, for which the Ki in [1] is 30800 nM; in experiment [2] it was 1950 nM; in experiment [3] it was 1510 nM; in experiment [5], “Not Active”. This molecule came in with an inhibition in [24] of 35%.
